Test results published in PMC11520922 (International Journal of Nanomedicine, 2024).
“Also recorded” adds a separate entry of the source.

Tests used:
[1] = clinical; cited from earlier work
[2] = cited from earlier work
[3] = system: Peripheral Blood Mononuclear Cells (PBMCs); assay: Ex vivo peripheral blood mononuclear cells; assay type: cell-based, male Sprague–Dawley rats; conditions: rat PBMCs
Procedure, shortened: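 PBMCs came from the peripheral blood of male Sprague–Dawley rats. They were isolated by Ficoll–Paque density-gradient centrifugation, collected from the interphase and washed three times in RPMI 1640. Cells were plated at 1×10^6/well in RPMI 1640 with 10% FBS (37 °C, 5% CO2) and incubated overnight with free test compound or albumin-nanoparticle formulation. Viability was then read by the CCK-8 A450 procedure used for HuT-78.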

[4] = cited from earlier work; remark: listed apart in the source
[5] = In vivo pharmacokinetic study; set-up: species or system Sprague–Dawley rats
Procedure, shortened: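 Male Sprague–Dawley rats (~300 g) were anaesthetised with Zoletil i.m. at […]. They received test compound in 10% ethanol or as albumin nanoparticles s.c. at 0.33 mg g−1. Blood (400 μL) was drawn from the subclavian vein at 0.08–6 h into heparin tubes. Plasma was spiked with carbamazepine internal standard, deproteinised with methanol, dried and reconstituted in methanol. Analysis was by RP-18 HPLC at 265 nm, and parameters were computed by first-order kinetic modelling.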

[6] = male, Sprague-Dawley, rat, plasma, sc, 0.333 mg

Question: With `O=C(/C=C/c1cccc(S(=O)(=O)Nc2ccccc2)c1)NO` [Belinostat] as the compound, how does the “thrombocytopenia adverse events, Grade 3 to 4” value [1] read?
Answer: ~ 7%

Question: And the “thrombocytopenia adverse events, all grades” value [1]?
Answer: ~ 16%

Question: What about the protein binding affinity [2] of the same compound?
Answer: 92.9–95.8%

Question: What about the “viability of PBMCs” value ([3]; concentration 10 μM) of the same compound?
Answer: decreases

Question: And the “viability (survival) of PBMC” value ([3]; high dose 100 μM)?
Answer: did not survive; also recorded: no survival

Question: And the “log P” value [4]?
Answer: 1.83

Question: And the pKa [4]?
Answer: 7.87

Question: What about the CL ([5]; SD rats, subcutaneous, 0.333 mg g^−1, n = 3) of the same compound?
Answer: 5.32 ± 1.53 mL/h

Question: What about the AUC(0-t) [5, 6] of the same compound?
Answer: 62000 ± 28700 ng·h/mL

Question: What about the Cmax [5, 6] of the same compound?
Answer: 8650 ± 780 ng/mL

Question: And the Tmax [5, 6]?
Answer: 0.43 ± 0.13 h

Question: What about the half-life [5, 6] of the same compound?
Answer: 4.66 ± 1.66 h
